Assay results: ChEMBL document CHEMBL1157541, “Identification and characterization of 4-chloro-N-(2-{[5-trifluoromethyl)-2-pyridyl]sulfonyl}ethyl)benzamide (GSK3787), a selective and irreversible peroxisome proliferator-activated receptor delta (PPARdelta) antagonist” (J Med Chem, 2010)
The source made the active and inactive calls. The calls are words filed in the database; no cut-off is given here.

What was measured:
[1] = biological target: T1, Peroxisome proliferator-activated receptor alpha (Homo sapiens, UniProt Q07869); assay: Displacement of [3H]GW2433 from human PPARalpha receptor by ligand displacement assay
T1 sequence (Q07869 whole entry): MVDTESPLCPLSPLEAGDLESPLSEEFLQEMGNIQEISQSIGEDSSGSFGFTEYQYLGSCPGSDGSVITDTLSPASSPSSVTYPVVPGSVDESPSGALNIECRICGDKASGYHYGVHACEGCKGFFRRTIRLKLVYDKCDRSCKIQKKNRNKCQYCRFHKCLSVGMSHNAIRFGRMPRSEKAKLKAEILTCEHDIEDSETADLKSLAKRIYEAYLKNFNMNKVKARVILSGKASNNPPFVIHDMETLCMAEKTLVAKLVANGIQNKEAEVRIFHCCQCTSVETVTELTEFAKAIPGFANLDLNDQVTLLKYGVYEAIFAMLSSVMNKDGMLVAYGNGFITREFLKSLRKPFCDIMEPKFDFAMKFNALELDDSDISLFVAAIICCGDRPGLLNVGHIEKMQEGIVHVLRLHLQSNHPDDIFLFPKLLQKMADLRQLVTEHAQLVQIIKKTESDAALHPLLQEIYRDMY

[2] = biological target: T2, Peroxisome proliferator-activated receptor gamma (Homo sapiens, UniProt P37231); assay: Inhibition of human PPARgamma receptor by ligand displacement assay
T2 sequence (P37231 whole entry): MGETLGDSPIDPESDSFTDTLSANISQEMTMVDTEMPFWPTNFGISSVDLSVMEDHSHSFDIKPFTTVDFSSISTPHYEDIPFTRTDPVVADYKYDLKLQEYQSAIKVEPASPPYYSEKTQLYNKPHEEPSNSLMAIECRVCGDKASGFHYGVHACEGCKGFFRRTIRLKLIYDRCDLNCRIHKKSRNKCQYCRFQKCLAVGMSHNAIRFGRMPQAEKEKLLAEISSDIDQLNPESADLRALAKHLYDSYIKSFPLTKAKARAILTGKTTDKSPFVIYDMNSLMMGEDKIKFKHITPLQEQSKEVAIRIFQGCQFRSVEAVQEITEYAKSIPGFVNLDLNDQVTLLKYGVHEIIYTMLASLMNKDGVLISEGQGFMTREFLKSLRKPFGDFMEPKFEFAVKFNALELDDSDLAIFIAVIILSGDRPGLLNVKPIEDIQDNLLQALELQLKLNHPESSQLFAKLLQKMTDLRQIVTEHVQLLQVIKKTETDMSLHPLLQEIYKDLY

[3] = biological target: T3, Peroxisome proliferator-activated receptor delta (Homo sapiens, UniProt Q03181)
T3 sequence (Q03181 whole entry): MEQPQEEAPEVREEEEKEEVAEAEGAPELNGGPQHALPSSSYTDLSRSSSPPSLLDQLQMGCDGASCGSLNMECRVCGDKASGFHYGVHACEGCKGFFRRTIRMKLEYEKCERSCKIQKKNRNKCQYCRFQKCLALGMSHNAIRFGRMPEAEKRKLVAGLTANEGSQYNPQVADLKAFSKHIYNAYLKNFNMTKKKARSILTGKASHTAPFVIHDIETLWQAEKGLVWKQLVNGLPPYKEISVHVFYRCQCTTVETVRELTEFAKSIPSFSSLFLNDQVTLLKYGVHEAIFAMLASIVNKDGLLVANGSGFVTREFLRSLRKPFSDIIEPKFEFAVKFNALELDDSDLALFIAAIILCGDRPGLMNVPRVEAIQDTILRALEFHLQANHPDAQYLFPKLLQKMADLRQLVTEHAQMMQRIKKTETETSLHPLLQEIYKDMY

[4] = biological target: T3, Peroxisome proliferator-activated receptor delta; assay: Inhibition of human PPARdelta receptor by ligand displacement assay
[5] = Cmax in C57BL/6 mouse at 10 mg/kg, po; assay type: ADME, organism-based; parameters: dose 10 mg/kg, route oral; settings: in vivo
Method in brief: (§1)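 Male C57BL/6 mice were dosed intravenously at 0.5 mg/kg and orally at 10 mg/kg. Clearance and Vss were taken from the iv arm. Cmax, AUCinf, half-life and oral bioavailability were taken from the oral arm. Values are given as mean ± deviation.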

Homo sapiens [6] = organism: Homo sapiens; assay: Inhibition of against 2-(4-((2-(3-fluoro-4-(trifluoromethyl)phenyl)-4-methylthiazol-5-yl)methylthio)-2-methylphenoxy)acetic acid-induced PDK4 gene expression in human skeletal muscle cell at 10 to 10000 nM; assay type: functional
Method in brief: (§2)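 Human skeletal muscle cells were stimulated with PPARδ agonist to induce transcription of the target genes CPT1a and PDK4. Compound was co-tested at various doses, and antagonism of the agonist-stimulated expression was read out.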

SW480 = assay: Antiproliferative against human SW480 cells at 10 uM; assay type: functional, cell-based
Method in brief: (§3)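 Colorectal lines (SW480, HCT116, DLD1, RKO) and non-colorectal lines (A549, HEK293) were incubated with compound for 3 days at concentrations up to 10 μM. Proliferation was compared with DMSO vehicle. Staurosporine and actinomycin D served as positive controls.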

[7] = AUC (0 to infinity) in C57BL/6 mouse at 10 mg/kg, po; assay type: ADME, organism-based; parameters: dose 10 mg/kg, route oral, time infinity; settings: plasma; method in brief: as §1
Homo sapiens [8] = organism: Homo sapiens; assay: Inhibition of against 2-(4-((2-(3-fluoro-4-(trifluoromethyl)phenyl)-4-methylthiazol-5-yl)methylthio)-2-methylphenoxy)acetic acid-induced CPT1a gene expression in human skeletal muscle cell at 10 to 10000 nM; assay type: functional; method in brief: as §2
RKO = assay: Antiproliferative against human RKO cells at 10 uM; assay type: functional, cell-based; method in brief: as §3
HCT-116 = assay: Antiproliferative against human HCT116 cells at 10 uM; assay type: functional, cell-based; method in brief: as §3
A549 = assay: Antiproliferative against human A549 cells at 10 uM; assay type: functional, cell-based; method in brief: as §3
HEK293 = assay: Antiproliferative against human HEK293 cells at 10 uM; assay type: functional, cell-based; method in brief: as §3
Homo sapiens [9] = organism: Homo sapiens; assay: Inhibition of CPT1a gene expression in human skeletal muscle cell at 10 to 10000 nM; assay type: functional
Method in brief: (§4)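 Human skeletal muscle cells were treated with compound at various doses without added agonist. Basal CPT1a and PDK4 transcript expression was assessed.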

[10] = Clearance in C57BL/6 mouse at 0.5 mg/kg, iv; assay type: ADME, organism-based; parameters: dose 0.5 mg/kg, route intravenous; settings: in vivo; method in brief: as §1
DLD-1 = assay: Antiproliferative against human DLD1 cells at 10 uM; assay type: functional, cell-based; method in brief: as §3
[11] = Volume of distribution at steady state in C57BL/6 mouse at 0.5 mg/kg, iv; assay type: ADME, organism-based; parameters: dose 0.5 mg/kg, route intravenous; settings: in vivo, read-out: Vdss; method in brief: as §1
[12] = Half life in C57BL/6 mouse at 10 mg/kg, po; assay type: ADME, organism-based; parameters: dose 10 mg/kg, route oral; settings: in vivo; method in brief: as §1
[13] = Oral bioavailability in C57BL/6 mouse at 10 mg/kg; assay type: ADME, organism-based; settings: in vivo; method in brief: as §1
Homo sapiens [14] = organism: Homo sapiens; assay: Inhibition of PDK4 gene expression in human skeletal muscle cell at 10 to 10000 nM; assay type: functional; method in brief: as §4

| SMILES | IC50 [1] [nM] | IC50 [2] [nM] | IC50 [3] [nM] | IC50 [4] [nM] | also measured |
| --- | --- | --- | --- | --- | --- |
| COC(=O)c1sccc1S(=O)(=O)Nc1ccc(Nc2ccccc2)cc1OC | > 10000 | > 10000 | – | – | – |
| O=C(NCCS(=O)(=O)c1ccc(C(F)(F)F)cn1)c1ccc(Cl)cc1Cl | > 10000 | > 10000 | 200 | 158 | – |
| O=C(NCCS(=O)(=O)c1ccc(C(F)(F)F)cn1)c1ccc(C2CCCCC2)cc1 | > 10000 | > 10000 | – | 1000 | – |
| O=C(NCCS(=O)(=O)c1ccc(C(F)(F)F)cn1)c1ccc(Br)cc1F | > 10000 | > 10000 | 79.4 | 50.1 | – |
| O=C(NCCS(=O)(=O)c1ccc(C(F)(F)F)cn1)c1ccc(Cl)cc1 | > 10000 | > 10000 | 126 | 200 | Cmax [5]: 881 ng/mL; Activity (Homo sapiens [6]): Active; Activity (SW480): inactive; AUC(0-inf) [7]: 3340 ng·h/mL; Activity (Homo sapiens [8]): Active; Activity (RKO): inactive; Activity (HCT-116): inactive; Activity (A549): inactive; Activity (HEK293): inactive; Activity (Homo sapiens [9]): Active; clearance [10]: 39 mL/min/kg; Activity (DLD-1): inactive; Vd [11]: 1.7 L/kg; half-life [12]: 2.7 h; bioavailability [13]: 77%; Activity (Homo sapiens [14]): inactive |
| O=C(NCCS(=O)(=O)c1ccccn1)c1ccc(Cl)cc1 | > 10000 | > 10000 | – | > 10000 | – |
| O=C(NCCS(=O)(=O)c1ccc(C(F)(F)F)cn1)c1ccc(-c2ccccc2)cc1 | – | > 10000 | 251 | 200 | – |
| CC(C)Cc1ccc(C(=O)NCCS(=O)(=O)c2ccc(C(F)(F)F)cn2)cc1 | > 10000 | > 10000 | 200 | 316 | – |
| O=C(NCCS(=O)(=O)c1ccc(C(F)(F)F)cn1)c1ccc(OC(F)(F)F)cc1 | > 10000 | > 10000 | – | 100 | – |
| Cc1ccc(S(=O)(=O)CCNC(=O)c2ccc(Cl)cc2)nc1 | > 10000 | > 10000 | – | > 10000 | – |
| O=C(NCCS(=O)(=O)c1ccc(C(F)(F)F)cn1)c1ccc(Cl)c(Br)c1 | > 10000 | > 10000 | 251 | 126 | – |
| O=C(NCCCS(=O)(=O)c1ccc(C(F)(F)F)cn1)c1ccc(OC(F)(F)F)cc1 | > 10000 | > 10000 | – | 1260 | – |
| Cc1cc(C(=O)NCCS(=O)(=O)c2ccc(C(F)(F)F)cn2)ccc1Cl | > 10000 | > 10000 | 251 | 126 | – |
| O=C(NCCCS(=O)(=O)c1ccc(C(F)(F)F)cn1)c1ccc(Cl)cc1 | > 10000 | > 10000 | – | > 10000 | – |
